Measured values published in ChEMBL document CHEMBL1127665, “Synthesis and antibacterial activity of new quinolones containing a 7-[3-(1-amino-1-methylethyl)-1-pyrrolidinyl] moiety. Gram-positive agents with excellent oral activity and low side-effect potential” (J Med Chem, 1994).
In brackets after ≈: the same amount, converted by molar mass.

What was measured:
Mus musculus [1] = test: In vivo antibacterial activity against Streptococcus pyogenes after following oral administration; type: functional; conditions: read-out: PD50
In short: (§1)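 Acute lethal systemic infection in female Charles River CD-1 mice. Compound given orally or subcutaneously. Potency expressed as median protective dose (PD50, mg/kg), the dose preventing death in 50% of animals.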

Enterococcus faecalis = test: Minimum inhibitory concentration against Streptococcus faecalis MGH-2; type: functional
In short: (§2)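 Tested by microtitration against a panel of 10 Gram-positive and Gram-negative organisms. MIC is reported in μg/mL.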

Staphylococcus aureus [2] = test: Minimum inhibitory concentration against Staphylococcus aureus H 228; type: functional; in short: as §2
Escherichia coli = test: Minimum inhibitory concentration against Escherichia coli Vogel; type: functional; in short: as §2
Mus musculus [3] = test: In vivo antibacterial activity against Escherichia coli after following oral administration; type: functional; conditions: read-out: PD50; in short: as §1
Mus musculus [4] = test: In vivo antibacterial activity against Escherichia coli after following subcutaneous administration; type: functional; conditions: sc, read-out: PD50; in short: as §1
Staphylococcus aureus [5] = test: Minimum inhibitory concentration against Staphylococcus aureus UC-76; type: functional; in short: as §2
Mus musculus [6] = test: In vivo antibacterial activity against Streptococcus pyogenes after following subcutaneous administration; type: functional; conditions: sc, read-out: PD50; in short: as §1
Klebsiella pneumoniae = test: Minimum inhibitory concentration against Klebsiella pneumoniae MGH-2; type: functional; in short: as §2
Pseudomonas aeruginosa = test: Minimum inhibitory concentration against U1-18 cell line from Pseudomonas aeruginosa; type: functional; in short: as §2
Enterobacter cloacae = test: Minimum inhibitory concentration against Enterobacter cloacae MA 2646; type: functional
Providencia rettgeri = test: Minimum inhibitory concentration against M1771 strain of Providencia rettgeri; type: functional; in short: as §2
Streptococcus pneumoniae = test: Minimum inhibitory concentration tested against Streptococcus pneumoniae SV-1; type: functional; in short: as §2
Streptococcus pyogenes = test: Minimum inhibitory concentration against Streptococcus pyogenes C203; type: functional; in short: as §2
V79 = test: Clonogenic cytotoxicity against Hamster V-79 cells; type: cell-based; conditions: Cricetulus griseus
[7] = The no effect dose (NED) for phototoxicity in mouse; type: organism-based; conditions: in vivo, read-out: NED
In short: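 Female CD-1 mice were depilated and dosed orally, with five animals per dose plus controls. After each dose the mice were exposed to UVA for 3 h. This was repeated daily for 4 days. Any redness or erythema relative to control was scored positive. The value is the highest dose producing no effect, in mg/kg.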

Compound	ED50 (Mus musculus [1]) [mg/kg]	MIC (Enterococcus faecalis) [µg/mL]	MIC (Staphylococcus aureus [2]) [µg/mL]	MIC (Escherichia coli) [µg/mL]	ED50 (Mus musculus [3]) [mg/kg]	ED50 (Mus musculus [4]) [mg/kg]	MIC (Staphylococcus aureus [5]) [µg/mL]	ED50 (Mus musculus [6]) [mg/kg]	MIC (Klebsiella pneumoniae) [µg/mL]	MIC (Pseudomonas aeruginosa) [µg/mL]	MIC (Enterobacter cloacae) [µg/mL]	MIC (Providencia rettgeri) [µg/mL]	MIC (Streptococcus pneumoniae) [µg/mL]	MIC (Streptococcus pyogenes) [µg/mL]	IC50 (V79) [µg/mL]	NOAEL [7] [mg/kg]
NCC1CCN(c2c(F)cc3c(=O)c(C(=O)O)cn(C4CC4)c3c2Cl)C1 (configuration not stated)	5	0.006 (≈ 0.0158 µM)	0.003 (≈ 0.0079 µM)	0.025 (≈ 0.0658 µM)	33	1	0.003 (≈ 0.0079 µM)	0.2	0.05 (≈ 0.132 µM)	0.4 (≈ 1.05 µM)	0.025 (≈ 0.0658 µM)	0.05 (≈ 0.132 µM)	0.003 (≈ 0.0079 µM)	0.003 (≈ 0.0079 µM)		
NCC1CCN(c2cc3c(cc2F)c(=O)c(C(=O)O)cn3C2CC2)C1 (configuration not stated)	> 100	0.05 (≈ 0.145 µM)	0.05 (≈ 0.145 µM)	0.05 (≈ 0.145 µM)	> 100	2	0.006 (≈ 0.0174 µM)	4	0.1 (≈ 0.29 µM)	0.8 (≈ 2.32 µM)	0.1 (≈ 0.29 µM)	0.2 (≈ 0.579 µM)	0.013 (≈ 0.0376 µM)	0.013 (≈ 0.0376 µM)		
NCC1CCN(c2nc3c(cc2F)c(=O)c(C(=O)O)cn3C2CC2)C1 (configuration not stated)	39	0.025 (≈ 0.0722 µM)	0.1 (≈ 0.289 µM)	0.05 (≈ 0.144 µM)	17	1	0.003 (≈ 0.00866 µM)	4	0.1 (≈ 0.289 µM)	0.2 (≈ 0.577 µM)	0.1 (≈ 0.289 µM)	0.4 (≈ 1.15 µM)	0.1 (≈ 0.289 µM)	0.025 (≈ 0.0722 µM)	42 (≈ 121 µM)	
NC1CCN(c2c(F)cc3c(=O)c(C(=O)O)cn(C4CC4)c3c2F)C1 (configuration not stated)	8	0.05 (≈ 0.143 µM)	0.05 (≈ 0.143 µM)	0.013 (≈ 0.0372 µM)	1	0.2	0.025 (≈ 0.0716 µM)	2	0.025 (≈ 0.0716 µM)	0.1 (≈ 0.286 µM)	0.025 (≈ 0.0716 µM)	0.05 (≈ 0.143 µM)	0.05 (≈ 0.143 µM)	0.05 (≈ 0.143 µM)		3
COc1c(N2CCC(CN)C2)c(F)cc2c(=O)c(C(=O)O)cn(C3CC3)c12 (configuration not stated)	11	0.013 (≈ 0.0346 µM)	0.025 (≈ 0.0666 µM)	0.05 (≈ 0.133 µM)			0.003 (≈ 0.00799 µM)	0.6	0.1 (≈ 0.266 µM)	0.8 (≈ 2.13 µM)	0.05 (≈ 0.133 µM)	0.1 (≈ 0.266 µM)	0.003 (≈ 0.00799 µM)	0.003 (≈ 0.00799 µM)		
C[C@H](N)C1CCN(c2nc3c(cc2F)c(=O)c(C(=O)O)cn3C2CC2)C1 (some centres not stated)	14	0.05 (≈ 0.139 µM)	0.05 (≈ 0.139 µM)	0.05 (≈ 0.139 µM)	6	1	0.006 (≈ 0.0166 µM)	2	0.1 (≈ 0.277 µM)	0.8 (≈ 2.22 µM)	0.05 (≈ 0.139 µM)	0.4 (≈ 1.11 µM)	0.006 (≈ 0.0166 µM)	0.013 (≈ 0.0361 µM)	100 (≈ 277 µM)	67
CC(C)(N)[C@@H]1CCN(c2nc3c(cc2F)c(=O)c(C(=O)O)cn3C2CC2)C1.Cl	4	0.05	0.1	0.05	5	1	0.003	1	0.2	1.6	0.1	0.4	0.006	0.013	130	73
CC(C)(N)[C@@H]1CCN(c2c(F)cc3c(=O)c(C(=O)O)cn(C4CC4)c3c2Cl)C1.Cl	2	0.013	0.006	0.05	8	1	0.003	0.1	0.1	0.8	0.05	0.2	0.003	0.003	< 8	
CC(C)(N)[C@@H]1CCN(c2nc3c(cc2F)c(=O)c(C(=O)O)cn3-c2ccc(F)cc2F)C1.Cl		0.1	0.05	0.2			0.025		0.4	3.1	0.2	0.8	0.05	0.05		
